Measurements published in PubChem BioAssay AID624307 (The Scripps Research Institute Molecular Screening Center, 2012).
Values without a mark were called inactive.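 How the source made its calls: active means relative luminescence ratio of 1.25 or more at any tested dose; inactive means ratio below 1.25 at every tested dose.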

assay: StAR promoter luciferase reporter activators, dose response, counter-screen for DAX1 inhibitor project, cell-based, luminescence, HEK293, powder samples, assay provider (AID 624307); conditions: HEK293 StAR promoter luciferase reporter (DAX-1/SF-1); series mostly up to 100 µM; relative luminescence ratio, normalised: at the top concentration
Method in brief: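 Test system: HEK293 transfectants with DAX-1, SF-1 and StAR-luciferase reporter; doses: 100 µM single dose plus three-point 1:2 series from 50 µM; repeats: three replicates; measured by: reporter luminescence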

With `COc1ccc(OC)c(C(C)NC(=O)c2cccc(F)c2)c1` (centres undefined) as the compound, how does the “relative luminescence ratio, normalised” value read?
The value was 0.1.

With `COc1cccc(C(=O)NC(C)c2cc(OC)ccc2OC)c1` (centres undefined) as the compound, how does the “relative luminescence ratio, normalised” value read?
Its value is 0.04.

Which “relative luminescence ratio, normalised” value does the source give for `COc1ccc(OC)c(C(C)NC(=O)c2ccccc2Cl)c1` (centres undefined) here?
The value was 0.08.

With `COc1ccc(OC)c(C(C)NC(=O)c2ccc(C)cc2)c1` (centres undefined) as the compound, how does the “relative luminescence ratio, normalised” value read?
Its value is 0.09.

For `COc1ccc(OC)c(C(C)NC(=O)c2ccc3c(c2)OCCO3)c1` (centres undefined), which “relative luminescence ratio, normalised” value is on record?
The value was 0.04.

For `COc1ccc(OC)c(C(C)NC(=O)c2cccc3ccccc23)c1` (centres undefined), which “relative luminescence ratio, normalised” value is on record?
The value was 0.01.

With `COc1ccc(OC)c(C(C)NC(=O)c2c(F)cccc2Cl)c1` (centres undefined) as the compound, how does the “relative luminescence ratio, normalised” value read?
The value was 0.07.

Which “relative luminescence ratio, normalised” value does the source give for `Cc1cc(C(=O)Nc2ccc3c(c2)OCO3)cs1` here?
Its value is 0.14.

For `Cc1occc1C(=O)Nc1ccc2c(c1)OCO2`, which “relative luminescence ratio, normalised” value is on record?
The value was 0.07.

For `COc1ccc(OC)c(C(C)NC(=O)c2ccc(Cl)cc2)c1` (centres undefined), which “relative luminescence ratio, normalised” value is on record?
The value was 0.07.

With `O=C(Nc1ccc2c(c1)OCO2)c1cccs1` as the compound, how does the “relative luminescence ratio, normalised” value read?
Its value is 0.04.

For `O=C(Cc1cccs1)Nc1ccc2c(c1)OCO2`, which “relative luminescence ratio, normalised” value is on record?
Its value is 0.35.

For `COc1ccc(OC)c(C(C)NC(=O)c2ccc(F)cc2)c1` (centres undefined), which “relative luminescence ratio, normalised” value is on record?
The value was 0.06.

For `COc1cccc(C(=O)Nc2ccc3c(c2)OCO3)c1`, which “relative luminescence ratio, normalised” value is on record?
Its value is 0.03.

For `O=C(Nc1ccc2c(c1)OCO2)c1ccc(C2SCC(=O)N2Cc2ccccc2)cc1` (centres undefined), which “relative luminescence ratio, normalised” value is on record?
Its value is 0.02.

Which “relative luminescence ratio, normalised” value does the source give for `Cn1c(=O)n(C)c2cc(C(=O)Nc3ccc4c(c3)OCCO4)ccc21` here?
The value was 0.15.

With `COc1ccc(OC)c(C(C)NC(=O)c2cccc(C)c2)c1` (centres undefined) as the compound, how does the “relative luminescence ratio, normalised” value read?
The value was 0.1.

For `CSc1ccccc1C(=O)Nc1ccc2c(c1)OCCO2`, which “relative luminescence ratio, normalised” value is on record?
The value was 0.1.

Which “relative luminescence ratio, normalised” value does the source give for `O=C(Nc1ccc2c(c1)OCO2)c1ccc(C2SCC(=O)N2Cc2ccco2)cc1` (centres undefined) here?
The value was 0.34.

Which “relative luminescence ratio, normalised” value does the source give for `COc1ccc(OC)c(C(C)NC(=O)c2ccccc2)c1` (centres undefined) here?
The value was 0.1.

With `COc1cccc(C(=O)Nc2ccc3c(c2)OCCO3)c1` as the compound, how does the “relative luminescence ratio, normalised” value read?
The value was 0.05.

For `O=C(Nc1ccc2c(c1)OCO2)c1ccc2ccccc2c1`, which “relative luminescence ratio, normalised” value is on record?
The value was 0.08.

With `CSc1ccccc1C(=O)Nc1ccc2c(c1)OCO2` as the compound, how does the “relative luminescence ratio, normalised” value read?
Its value is 0.18.

With `O=C(Nc1ccc2c(c1)OCCO2)c1ccc2ccccc2c1` as the compound, how does the “relative luminescence ratio, normalised” value read?
Its value is 0.03.

With `COc1ccc(OC)c(C(C)NC(=O)c2ccccc2C)c1` (centres undefined) as the compound, how does the “relative luminescence ratio, normalised” value read?
Its value is 0.11.

For `COc1ccc(OC)c(C(C)NC(=O)c2ccc(C(C)(C)C)cc2)c1` (centres undefined), which “relative luminescence ratio, normalised” value is on record?
The value was 0.02.

For `Cn1c(=O)n(C)c2cc(C(=O)Nc3ccc4c(c3)OCO4)ccc21`, which “relative luminescence ratio, normalised” value is on record?
The value was 0.09.

With `CN(C)c1cccc(C(=O)Nc2ccc3c(c2)OCCO3)c1` as the compound, how does the “relative luminescence ratio, normalised” value read?
Its value is 0.07.

For `COc1ccc(OC)c(C(C)NC(=O)c2ccccc2F)c1` (centres undefined), which “relative luminescence ratio, normalised” value is on record?
Its value is 0.07.
